This is one part of a sample in which hits are shown more often than they occur.
KDM4C inh: inhibitors of GASC-1 (KDM4C) histone demethylase, primary screen, biochemical, single concentration HTS. GST-KDM4C 2-372, H3K9me3 peptide, LANCE TR-FRET. inhibition, % at 12.5 µM. actives 0.15% (n = 96,000). AID 720574, 2013;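 active means mean replicate inhibition above about 25%, with at least 55% of replicates also reaching it, limit read from the data, passing the limit was not always enough; inconclusive means only one of those two conditions met; inactive means neither condition met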
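System: N-terminal GST-fused human GASC-1 (KDM4C) fragment, residues 2-372 / Amount: 10 nM GST-KDM4C in enzyme reaction / Also added: H3K9me3 peptide with Fe(II)/2OG / Times: 30 min demethylation and 1 h detection at room temperature / Signal: LANCE TR-FRET / Read-out basis: Fall in 671/618 emission ratio as inhibition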
T cruzi growth-1: T. cruzi intracellular proliferation inhibitors, primary screen, cell-based, beta-gal Tulahuen parasites, NIH3T3 host, luminescence | actives 5.9% (n = 77,000) | T. cruzi beta-gal in NIH3T3, GalScreen luminescence, 90 h | inhibition, % at 8.34 µM;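 active means mean inhibition above about 93%, with at least 55% of replicates each passing it, limit read from the data, passing the limit was not always enough; inconclusive means only one of those two conditions holds; inactive means neither condition holds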
IDH1 R132H inh: inhibitors of IDH1 R132H reductase, primary screen, biochemical, plate reader, single point; actives 0.18% (n = 70,000); AID 624101, 2012; inhibition, % at 10 µM; Isocitrate dehydrogenase [NADP] cytoplasmic (Homo sapiens), O75874; diaphorase/resazurin fluorescence, 60 min; in the data active means inhibition above about 34%; inconclusive means no clear call, values can overlap the other calls; inactive means below about 11%;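 further: 0% = DMSO and 100% = no enzyme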
Target sequence (O75874 whole entry R132H): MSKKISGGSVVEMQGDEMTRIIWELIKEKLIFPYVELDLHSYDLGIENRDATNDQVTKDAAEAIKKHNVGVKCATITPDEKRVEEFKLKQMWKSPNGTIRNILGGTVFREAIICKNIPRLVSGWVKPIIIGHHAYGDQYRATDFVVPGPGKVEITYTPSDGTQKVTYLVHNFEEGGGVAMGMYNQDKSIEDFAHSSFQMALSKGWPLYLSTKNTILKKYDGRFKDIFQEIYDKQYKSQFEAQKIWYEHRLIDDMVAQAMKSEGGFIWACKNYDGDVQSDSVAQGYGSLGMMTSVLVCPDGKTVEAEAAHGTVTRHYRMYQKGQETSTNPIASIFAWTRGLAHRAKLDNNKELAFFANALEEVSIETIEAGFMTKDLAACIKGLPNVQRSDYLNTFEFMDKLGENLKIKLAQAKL
T cruzi growth-2: T. cruzi intracellular proliferation inhibitors, confirmation, cell-based, NIH3T3 host, beta-gal parasite, luminescence, cherry-pick; actives 72% (n = 5,600); inhibition, % at 8.35 µM; AID 651739, 2012; shares compounds with T cruzi growth-1; T. cruzi beta-gal in NIH3T3, GalScreen luminescence, 90 h;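 active means mean replicate inhibition above about 95% and at least 55% of replicates individually reaching it, limit read from the data; inconclusive means only one of the two criteria is met; inactive means neither criterion is met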
T cruzi growth-3: inhibitors of intracellular T. cruzi replication, confirmation, NIH3T3 host cells, beta-gal parasites, cherry-pick, set 2. shares compounds with T cruzi growth-1. T. cruzi beta-gal in NIH3T3, GalScreen luminescence, 90 h. inhibition, % at 2.09 µM. actives 21% (n = 5,600);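 active means mean inhibition above about 95%, with at least 55% of replicates also reaching it, limit read from the data; inconclusive means meets just one of the two conditions; inactive means meets neither condition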;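 further: plate controls were neutral control median for no effect and positive control median for full effect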
3T3 cytotox: cytotoxicity in mouse NIH/3T3 fibroblasts, confirmation, cytotoxicity control for T. cruzi proliferation inhibitor project, cell-based, cherry-pick, single point. shares compounds with T cruzi growth-1. NIH/3T3 viability, CellTiter-Glo ATP luminescence, 90 h. cytotoxicity (signal decrease), % at 8.35 µM. actives 14% (n = 5,600);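 active means mean signal decrease across replicates above about 35% based on untreated-well scatter, with enough replicates individually passing, limit read from the data; inconclusive means no rule stated though some were filed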;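 further: 0% = median of neutral control wells and 100% = median of positive control wells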
NIH3T3 tox 2: NIH/3T3 fibroblast cytotoxicity, confirmation, cytotoxicity control, cell-based, cherry-pick, single point, set 2 | inhibition, % at 24.9 µM | shares compounds with T cruzi growth-1 | actives 56% (n = 5,600) | NIH/3T3 viability, CellTiter-Glo ATP luminescence, 90 h;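 active means mean loss of cell viability signal at or above a set limit, and enough replicates individually reaching it; inconclusive means meets only the mean limit or only the replicate share; inactive means meets neither condition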;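 further: 0% = median of neutral control wells and 100% = median of positive control wells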
* hit, by the source's call; ? = inconclusive; . = no result shown.

SMILES | KDM4C inh | T cruzi growth-1 | IDH1 R132H inh | T cruzi growth-2 | T cruzi growth-3 | 3T3 cytotox | NIH3T3 tox 2
C[C@H]1CN([C@@H](C)CO)S(=O)(=O)c2ccc(Br)cc2O[C@H]1CN(C)Cc1cccnc1 | 2.1 | . | 2.1 | . | . | . | .
CN(C)CC#Cc1cccc(-c2nc(C(=O)N3CCN(C)CC3)cc3c2[C@H](CCO)N(S(=O)C(C)(C)C)C3)c1 (some centres not stated) | . | 29.2 | . | . | . | . | .
Cc1cccc(S(=O)(=O)N2CC[C@@H]3[C@H]2c2cc(Br)ccc2N(C)[C@H]3CO)c1 | -1.6 | 73.9 | . | . | . | . | .
CCCC#Cc1cnc2c(c1)C(=O)N([C@@H](C)CO)C[C@@H](C)[C@H](CN(C)C(=O)c1ccccc1)O2 | 2.6 | . | 0.5 | . | . | . | .
COc1cc(OC)c(NC(=O)CSc2nnnn2-c2ccccc2)cc1Cl | . | . | 0.3 | . | . | . | .
O=C(C[C@H]1CC[C@@H]2[C@H](COC[C@@H](O)CN2C(=O)Nc2ccc(Cl)cc2)O1)NCC1CCCCC1 | 1.0 | -61.6 | . | . | . | . | .
C[C@H](CO)N1C[C@H](C)[C@H](CN(C)Cc2ccccc2)Oc2ccc(NS(=O)(=O)c3ccccc3)cc2C1=O | 0.5 | 13.1 | . | . | . | . | .
C[C@@H]1CCCCO[C@H](CN(C)S(=O)(=O)c2ccccc2)[C@@H](C)CN([C@@H](C)CO)C(=O)c2cc(NC(=O)Nc3ccc4c(c3)OCO4)ccc2O1 | 0.7 | 76.8 | -1.7 | . | . | . | .
C[C@@H]1CN([C@H](C)CO)C(=O)c2cccc(NC(=O)c3ccncc3)c2O[C@@H]1CN(C)Cc1ccc(-c2ccccc2)cc1 | -3.5 | 102.5 | 0.6 | . | . | . | .
C[C@H](CO)N1C[C@H](C)[C@H](CN(C)Cc2ccccc2)Oc2ccc(NC(=O)c3ccncc3)cc2CC1=O | 0.0 | 41.5 | -1.9 | . | . | . | .
O=S(=O)(c1ccc(F)cc1)N1CCCCN2[C@H](CO)[C@H](c3ccc(C#CC4CC4)cc3)[C@@H]2C1 | -1.1 | 100.2 | . | . | . | . | .
C[C@H](CO)N1C[C@H](C)[C@@H](CN(C)Cc2ccc(C(=O)O)cc2)Oc2ccc(NC(=O)CCN3CCOCC3)cc2C1=O | . | -21.0 | 3.5 | . | . | . | .
CN1C(=O)c2cc(NC(=O)c3cccc(Cl)c3)ccc2OC[C@H]2O[C@@H](CC(=O)NC3CCCCC3)CC[C@H]21 | -1.9 | 106.7* | . | 103.6* | 44.6 | 26.9 | 37.7*
O=C(c1ccc2c(c1)OCO2)N1CC[C@@H]2[C@H]1c1cc(C#Cc3ccccc3)ccc1N[C@@H]2CO | 0.3 | 93.1* | . | 106.6* | 31.5 | -25.6 | 16.5
C[C@@H]1CCCCO[C@@H](CN(C)C(=O)Nc2ccc(C(F)(F)F)cc2)[C@H](C)CN([C@H](C)CO)C(=O)c2cc(NC(=O)Cc3ccccc3)ccc2O1 | -1.0 | ? | . | 105.7* | 104.1* | -20.0 | 16.3
O=C(C[C@@H]1C[C@H]2c3cc(NS(=O)(=O)c4ccccc4)ccc3O[C@H]2[C@@H](CO)O1)N1CCOCC1 | 0.1 | 46.3 | 0.0 | . | . | . | .
C[C@@H]1CN([C@H](C)CO)C(=O)c2cc(C#Cc3ccccc3)cnc2O[C@@H]1CN(C)S(=O)(=O)c1ccccc1F | . | 70.9 | -0.1 | . | . | . | .
C[C@@H]1CN([C@@H](C)CO)C(=O)c2cc(C#CCN(C)C)cnc2O[C@H]1CN(C)Cc1ccc(C(=O)O)cc1 | 6.0 | -33.9 | 1.5 | . | . | . | .
C[C@@H]1CN([C@H](C)CO)C(=O)Cc2cc(NC(=O)NC3CCCCC3)ccc2O[C@@H]1CN(C)Cc1ccncc1 | . | -5.0 | 8.6 | . | . | . | .
CS(=O)(=O)N(CC(=O)Nc1ccc(F)cc1)c1ccccc1Br | . | . | -0.7 | . | . | . | .

Bioassay records deposited in PubChem by Broad Institute.
